Converted amounts (≈) assume the structure as drawn. The source made the active and inactive calls. The rule behind the calls is not given here.
Assays:
[1] = target: T1, Protein-serine O-palmitoleoyltransferase porcupine (Homo sapiens, UniProt Q9H237); test: Inhibition of porcupine (unknown origin) expressed in HEK293-STF3A cells assessed as inhibition of Wnt signaling by measuring decrease in beta-catenin-mediated transcriptional activity after 24 hrs by Steady-Glo luciferase assay; format: cell-based
T1 sequence (Q9H237 whole entry): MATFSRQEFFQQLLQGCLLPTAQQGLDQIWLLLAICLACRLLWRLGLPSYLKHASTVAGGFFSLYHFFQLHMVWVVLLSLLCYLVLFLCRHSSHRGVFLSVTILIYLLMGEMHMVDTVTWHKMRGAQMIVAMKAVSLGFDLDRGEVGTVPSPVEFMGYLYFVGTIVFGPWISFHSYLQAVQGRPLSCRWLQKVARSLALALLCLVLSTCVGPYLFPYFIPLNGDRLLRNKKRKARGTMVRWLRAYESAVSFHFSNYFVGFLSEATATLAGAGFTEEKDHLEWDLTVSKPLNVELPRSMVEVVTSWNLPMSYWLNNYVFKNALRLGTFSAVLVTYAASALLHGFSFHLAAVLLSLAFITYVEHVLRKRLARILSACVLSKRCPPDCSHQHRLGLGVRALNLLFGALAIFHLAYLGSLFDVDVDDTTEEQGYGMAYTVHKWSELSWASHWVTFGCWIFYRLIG
Method in brief: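 HEK293-STF3A cells, 2 × 10⁴ per well, incubated overnight at 37 °C. Serially diluted compound added at final 50 μM to 1.5 nM. After 1 day, Steady-Glo luciferase added for 10 min at room temperature and luminescence read. IC50 derived from the dilution series.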

[2] = target: T2, Protein-serine O-palmitoleoyltransferase porcupine (Homo sapiens) (UniProt Q9H237); test: Inhibition of PORCN-mediated V5-tagged Wnt3A palmitoylation in human HeLa cells at 100 nM measured after over night incubation by Western blot analysis; format: cell-based
T2 sequence (whole entry): T1 sequence (Q9H237 whole entry)
Method in brief: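 HeLa cells seeded 3 × 10⁶ per 10 cm dish, overnight at 37 °C, then transfected with 5 μg pcDNA3.2/V5-Wnt3a. After 6 h, washed and given 100 μM ω-alkynyl palmitate in medium with 5% fatty-acid-free BSA plus compound (100 nM) or DMSO, overnight at 37 °C. From 600 μg lysate, V5-Wnt3a was immunoprecipitated and click-reacted with biotin azide. Blot read-outs: anti-V5/anti-mouse Dylight 680 for total, streptavidin-Dylight 800 for acylated.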

[3] = tested on: HEK293; test: Inhibition of beta-catenin-mediated transcriptional activity in Wnt3A knock out HEK293-STF cells preincubated for 4 hrs followed by Wnt-3A conditioned medium addition measured after 24 hrs by Steady-Glo luciferase assay; settings: Homo sapiens
[4] = Intrinsic clearance in mouse liver microsomes; format: ADME, microsome; settings: read-out: CLH
[5] = Oral bioavailability in mouse; format: ADME, organism-based; settings: in vivo
[6] = Permeability of the compound at pH 7.4 by PAMPA assay; format: physicochemical; settings: read-out: permeability
[7] = Cytotoxicity against HEK293 cells assessed as cell viability after 1 day by CellTiter-Glo luminescent assay; settings: human
[8] = Thermodynamic solubility of the compound at pH 7.4; format: physicochemical; settings: buffer, read-out: Therm_solubility
Method in brief: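 Compound at 500 μM from DMSO stock in pH 7.4 buffer, 1.0% DMSO. Incubated 18 h, then vacuum filtered. Filtrate mixed 1:1 with 1-propanol and quantified by UV spectroscopy.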

[9] = target: Cytochrome P450 3A4 (Homo sapiens, UniProt P08684); test: Inhibition of CYP3A4 (unknown origin)
Cytochrome P450 3A4, sequence (P08684 whole entry): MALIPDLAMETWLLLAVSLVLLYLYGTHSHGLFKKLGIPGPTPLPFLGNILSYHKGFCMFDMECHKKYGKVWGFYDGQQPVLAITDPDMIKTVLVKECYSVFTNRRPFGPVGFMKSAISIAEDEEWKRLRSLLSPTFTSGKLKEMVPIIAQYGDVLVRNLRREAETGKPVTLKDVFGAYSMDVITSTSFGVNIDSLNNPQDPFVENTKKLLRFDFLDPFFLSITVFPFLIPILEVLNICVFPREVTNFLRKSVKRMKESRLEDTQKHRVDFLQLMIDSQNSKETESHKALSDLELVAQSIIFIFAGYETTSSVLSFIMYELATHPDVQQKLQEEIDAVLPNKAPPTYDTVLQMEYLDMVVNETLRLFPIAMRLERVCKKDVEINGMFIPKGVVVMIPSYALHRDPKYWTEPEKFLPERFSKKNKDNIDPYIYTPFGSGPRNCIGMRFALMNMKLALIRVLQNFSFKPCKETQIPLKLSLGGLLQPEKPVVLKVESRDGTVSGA

[10] = target: Cytochrome P450 2D6 (Homo sapiens, UniProt P10635); test: Inhibition of CYP2D6 (unknown origin)
Cytochrome P450 2D6, sequence (P10635 whole entry): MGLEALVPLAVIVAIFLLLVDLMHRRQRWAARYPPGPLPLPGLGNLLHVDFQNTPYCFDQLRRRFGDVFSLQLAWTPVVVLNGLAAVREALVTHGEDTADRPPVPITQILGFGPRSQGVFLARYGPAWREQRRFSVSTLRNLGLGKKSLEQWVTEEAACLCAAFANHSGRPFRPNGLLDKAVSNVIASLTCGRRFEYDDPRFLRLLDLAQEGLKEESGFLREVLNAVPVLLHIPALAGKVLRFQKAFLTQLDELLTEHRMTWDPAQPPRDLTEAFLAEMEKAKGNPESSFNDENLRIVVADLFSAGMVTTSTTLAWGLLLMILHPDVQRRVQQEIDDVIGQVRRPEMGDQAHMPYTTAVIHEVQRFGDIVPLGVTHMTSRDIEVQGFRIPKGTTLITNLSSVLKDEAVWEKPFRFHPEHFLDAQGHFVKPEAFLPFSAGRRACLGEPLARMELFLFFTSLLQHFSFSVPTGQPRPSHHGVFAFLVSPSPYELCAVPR

[11] = tested on: Mus musculus; test: Antitumor activity in Balb/c mouse MMTV-Wnt1 model assessed as tumor growth inhibition at 3 mg/kg administered once daily for 14 days via oral gavage relative to vehicle treated control; format: functional; settings: 336 h, read-out: TGI
Method in brief: (§1)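 Orthotopic MMTV-Wnt1 tumor fragments implanted in mammary fat pads of Balb/c nude mice. Dosing began 14 days later (day 1), with 10 mice per group and mean tumor volume 103–107 mm³. Oral gavage once daily for 14 days at 10 mL/kg in 50% PEG 400/deionized water. Doses were 1, 3 or 10 mg/kg. Caliper volumes gave %TGI versus vehicle at day 14. Statistics by one-way ANOVA with Dunnett's test.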

[12] = AUC (0 to last) in mouse at 5 mg/kg, po; format: ADME, organism-based; design: dose 5 mg/kg, time 0 - last, route oral; settings: in vivo
[13] = Half life in mouse at 1 mg/kg, iv; format: ADME, organism-based; settings: in vivo
[14] = Oral bioavailability in mouse at 5 mg/kg; format: ADME, organism-based; settings: in vivo
[15] = tested on: Mus musculus; test: Antitumor activity in Balb/c mouse MMTV-Wnt1 model assessed as tumor growth inhibition at 10 mg/kg administered once daily for 14 days via oral gavage relative to vehicle treated control; format: functional; settings: 336 h, read-out: TGI; method in brief: as §1
[16] = tested on: Mus musculus; test: Antitumor activity in Balb/c mouse MMTV-Wnt1 model assessed as tumor growth inhibition at 1 mg/kg administered once daily for 14 days via oral gavage relative to vehicle treated control; format: functional; settings: 336 h, read-out: TGI; method in brief: as §1
[17] = Cmax in mouse at 5 mg/kg, po; format: ADME, organism-based; design: dose 5 mg/kg, route oral; settings: in vivo
[18] = tested on: Mus musculus; test: Antitumor activity in Balb/c mouse MMTV-Wnt1 model assessed as tumor growth inhibition administered once daily for 14 days via oral gavage; format: functional; method in brief: as §1
[19] = target: T3, Protein-serine O-palmitoleoyltransferase porcupine (Mus musculus) (UniProt Q9JJJ7); settings: 0.2 to 625 nM
T3 sequence (whole entry): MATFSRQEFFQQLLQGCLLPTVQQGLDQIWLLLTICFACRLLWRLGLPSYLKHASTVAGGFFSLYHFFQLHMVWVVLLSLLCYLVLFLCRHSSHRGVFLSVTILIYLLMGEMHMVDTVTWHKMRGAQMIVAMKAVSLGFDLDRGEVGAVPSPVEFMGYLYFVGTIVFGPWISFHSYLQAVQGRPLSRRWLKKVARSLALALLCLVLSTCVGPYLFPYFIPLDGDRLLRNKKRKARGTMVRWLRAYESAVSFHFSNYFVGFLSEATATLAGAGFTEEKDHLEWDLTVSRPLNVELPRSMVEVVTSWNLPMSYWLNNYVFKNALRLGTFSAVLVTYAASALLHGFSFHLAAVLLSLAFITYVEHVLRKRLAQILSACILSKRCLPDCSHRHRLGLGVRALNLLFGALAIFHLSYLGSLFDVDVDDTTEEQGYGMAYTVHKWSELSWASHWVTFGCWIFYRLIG

[20] = tested on: HT-1080; test: Inhibition of luciferase expression in human HT1080 cells after 24 hrs; format: functional, cell-based
Method in brief: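 HT1080 cells seeded at 150 000 per well a day before transfection. Transfected with control or murine PORCN plasmid (100 ng) plus Wnt/β-catenin reporter (550 ng) and Wnt3a (50 ng). Treated with serial dilutions from 625 to 0.2 nM at 0.1% DMSO final. Luciferase measured in lysate 24 h post-transfection.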

| Compound | IC50 [1] | microsomal CLint [4] | IC50 [9] | IC50 [10] | further results |
| --- | --- | --- | --- | --- | --- |
| O=C(COc1ccc(-n2ccnc2)cc1)Nc1ccc(-c2ccccc2)cc1 | 15 to 19 nM | 37 µL/min/mg | – | – | inhibition [2]: Active; IC50 [3]: > 30000 nM; bioavailability [5]: < 1%; Papp [6]: < 1 ×10⁻⁶ cm/s; CC50 at 24 h [7]: > 50000 nM; solubility thermodynamic [8]: < 1 µg/mL |
| Cc1nccn1-c1ccc(OCC(=O)Nc2ccc(-c3ccccc3)cc2)cc1 | 2 nM | – | 5200 nM | 1900 nM | – |
| C[C@@H](Oc1ccc(-n2ccnc2)cc1)C(=O)Nc1ccc(-c2ccccc2)cc1 | 130 nM | 63 µL/min/mg | – | – | inhibition [2]: Active |
| C[C@H](Nc1ccc(-c2ccnn2C)nc1)C(=O)Nc1ccc(-c2cccnc2)nc1 | 10 nM | 8 µL/min/mg | > 20000 nM | 3300 nM | Papp [6]: 26.8 ×10⁻⁶ cm/s; solubility thermodynamic [8]: 102 µg/mL (≈ 255 µM) |
| C[C@H](Nc1ccc(-c2ccnn2C)nc1)C(=O)Nc1ccc(-c2cccnc2)cn1 | 1 nM | 8 µL/min/mg | > 20000 nM | 8000 nM | inhibition in vivo at 3 mg/kg [11]: 71%; AUC(0-t) [12]: 12300 ng·h/mL; half-life [13]: 1.9 h; inhibition [2]: Active; bioavailability [14]: 106%; inhibition in vivo at 10 mg/kg [15]: 91%; inhibition in vivo at 1 mg/kg [16]: 50%; Cmax [17]: 4270 ng/mL; Papp [6]: 50.6 ×10⁻⁶ cm/s; TGI [18]: Dose-dependent effect; solubility thermodynamic [8]: 72.5 µg/mL (≈ 181 µM); inhibition [19]: Active; inhibition [20]: Dose-dependent effect |
| O=C(Nc1ccc(-c2ccccc2)cc1)[C@@H]1CCCN1c1ccc(-n2ccnc2)cc1 | 40 nM | 18 µL/min/mg | – | – | – |
| O=C(CNc1ccc(-n2ccnc2)cc1)Nc1ccc(-c2ccccc2)cc1 | 30 nM | 11 µL/min/mg | – | – | – |
| C[C@H](Oc1ccc(-n2ccnc2)cc1)C(=O)Nc1ccc(-c2ccccc2)cc1 | 7 nM | 85 µL/min/mg | – | – | – |
| O=C(COc1ccc(-n2cccc2)cc1)Nc1ccc(-c2ccccc2)cc1 | > 50000 nM | – | – | – | – |
| Cn1nccc1-c1ccc(OCC(=O)Nc2ccc(-c3ccccc3)cc2)cc1 | 4 nM | – | > 20000 nM | > 20000 nM | – |
| O=C(COc1ccc(-c2cnco2)cc1)Nc1ccc(-c2ccccc2)cc1 | 42 nM | – | > 20000 nM | > 20000 nM | – |
| O=C(Nc1ccc(-c2ccccc2)cc1)[C@H]1CCCN1c1ccc(-n2ccnc2)cc1 | 33000 nM | – | – | – | – |
| O=C(COc1ccc(-c2ccn[nH]2)cc1)Nc1ccc(-c2ccccc2)cc1 | > 50000 nM | – | – | – | – |
| C[C@H](Nc1ccc(-n2ccnc2)cc1)C(=O)Nc1ccc(-c2ccccc2)cn1 | 5 nM | 3.5 µL/min/mg | – | – | – |
| C[C@@H](Nc1ccc(-n2ccnc2)cc1)C(=O)Nc1ccc(-c2ccccc2)cn1 | 689 nM | 12 µL/min/mg | – | – | – |
| C[C@H](Nc1ccc(-c2ccnn2C)nc1)C(=O)Nc1ccc(-c2ccccc2)cn1 | 1 nM | 8 µL/min/mg | > 20000 nM | > 20000 nM | Papp [6]: 113 ×10⁻⁶ cm/s; solubility thermodynamic [8]: 4 µg/mL (≈ 10 µM) |

— ChEMBL document CHEMBL4000145, “Discovery and Optimization of a Porcupine Inhibitor” (J Med Chem, 2015)
